Measured values from ChEMBL document CHEMBL1811759, “Synthesis and topoisomerase I inhibitory activity of a novel diazaindeno[2,1-b]phenanthrene analogue of Lamellarin D” (Bioorg Med Chem, 2011).
Activity calls are given as the source filed them. The calls are words filed in the database; no cut-off is given here.

What was measured:
[1] = test system: NCI-H460; assay: Antiproliferative activity against human NCI-H460 cells after 1 hr by coulter counter analysis; format: functional, cell-based; settings: NCI-H460, 1 h
Method in brief: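 NCI-H460 NSCLC cells in RPMI-1640 + 10% foetal calf serum; log-phase cells seeded in duplicate, drug added 24 h after seeding for 1 h, then counted (Coulter counter) 72 h later. IC50 = concentration giving 50% decrease in cell growth vs untreated control.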

[2] = target: T1, DNA topoisomerase 1 (Homo sapiens) (UniProt P11387); assay: Stimulation of human recombinant DNA topoisomerase 1-mediated 751-bp BamHI-EcoRV fragment of SV40 DNA cleavage at 1 to 50 uM after 30 mins by polyacrylamide gel-electrophoresis
T1 sequence (whole entry): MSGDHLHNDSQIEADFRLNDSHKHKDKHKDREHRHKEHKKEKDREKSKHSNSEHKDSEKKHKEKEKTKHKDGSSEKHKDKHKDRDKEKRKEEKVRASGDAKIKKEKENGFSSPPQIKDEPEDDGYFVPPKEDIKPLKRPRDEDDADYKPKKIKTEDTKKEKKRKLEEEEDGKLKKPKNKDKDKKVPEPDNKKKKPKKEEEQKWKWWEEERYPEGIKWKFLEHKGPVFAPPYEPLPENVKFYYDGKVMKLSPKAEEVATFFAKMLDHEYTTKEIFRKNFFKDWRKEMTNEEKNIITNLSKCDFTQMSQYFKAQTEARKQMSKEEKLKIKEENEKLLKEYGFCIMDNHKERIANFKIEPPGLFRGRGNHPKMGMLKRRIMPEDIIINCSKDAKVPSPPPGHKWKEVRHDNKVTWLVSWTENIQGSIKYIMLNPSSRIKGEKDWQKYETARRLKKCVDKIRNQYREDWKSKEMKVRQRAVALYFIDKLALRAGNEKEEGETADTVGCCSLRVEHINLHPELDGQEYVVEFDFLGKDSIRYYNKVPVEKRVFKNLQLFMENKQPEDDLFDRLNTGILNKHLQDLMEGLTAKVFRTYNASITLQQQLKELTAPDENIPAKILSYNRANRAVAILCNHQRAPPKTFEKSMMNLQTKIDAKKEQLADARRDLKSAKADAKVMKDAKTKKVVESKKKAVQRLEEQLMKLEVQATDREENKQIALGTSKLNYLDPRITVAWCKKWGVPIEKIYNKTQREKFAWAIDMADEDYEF
Method in brief: (§1)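 Gel-purified 751-bp BamHI–EcoRV SV40 DNA fragment, uniquely 3'-end labeled (10,000 cpm/sample), incubated with full-length human recombinant topoisomerase I in 10 mM Tris–HCl pH 7.6, 150 mM KCl, 5 mM MgCl2, 0.1 mM DTT, 30 min, 37 °C. Stopped with 0.5% SDS plus 0.3 mg/mL proteinase K (45 min, 42 °C); products resolved on denaturing 8% polyacrylamide/TBE gel.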

[3] = test system: NCI-H460; assay: Antiproliferative activity against human NCI-H460 cells after 72 hrs by coulter counter analysis; format: functional, cell-based; settings: NCI-H460, 72 h
Method in brief: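 NCI-H460 cells grown in RPMI-1640 with 10% foetal calf serum; log-phase cells seeded in duplicate, exposed 24 h post-seeding for 72 h continuously, counted by Coulter counter at end of exposure. IC50 taken as concentration halving cell growth relative to untreated control.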

[4] = target: T1, DNA topoisomerase 1 (Homo sapiens); assay: Stimulation of human recombinant DNA topoisomerase 1-mediated 751-bp BamHI-EcoRV fragment of SV40 DNA cleavage at 100 uM after 30 mins by polyacrylamide gel-electrophoresis; method in brief: as §1

Q: How did the IC50 [1] turn out when `COc1cc(-c2[nH]c(=O)c3c(c2-c2ccc(OC(C)C)c(OC)c2)c2ccccc2n3C)ccc1OC(C)C` was run?
A: 60.8 µM

Q: What does the source list for `COc1cc(-c2[nH]c(=O)c3[nH]c4cc(O)c(OC)cc4c3c2-c2ccc(O)c(OC)c2)ccc1O`?
A: IC50 [1]: 60.8 µM; Activity [2]: inactive

Q: For `COc1cc(-c2c3c4cc(OC)c(O)cc4oc(=O)c3n3ccc4cc(O)c(OC)cc4c23)ccc1O` [LAMELLARIN D], which IC50 [1] is on record?
A: 0.066 µM

Q: And the IC50 [3]?
A: 0.003 µM

Q: And the Activity [2]?
A: Active

Q: Which IC50 [1] does the source give for `COc1cc2c3c(-c4ccc(OC(C)C)c(OC)c4)c(-c4ccc(OC(C)C)c(OC)c4)[nH]c(=O)c3n(Cc3ccccc3)c2cc1OCc1ccccc1` here?
A: > 150 µM

Q: What about the Activity [2] of the same compound?
A: inactive

Q: `CC[C@@]1(O)C(=O)OCc2c1cc1n(c2=O)Cc2cc3c(CN(C)C)c(O)ccc3nc2-1` [TOPOTECAN] was tested. Which IC50 [1] did it give?
A: 1.75 µM

Q: What about the IC50 [3] of the same compound?
A: 0.016 µM

Q: How did the Activity [2] turn out when `CCc1c2c(nc3ccc(O)cc13)-c1cc3c(c(=O)n1C2)COC(=O)[C@]3(O)CC` was run?
A: Active

Q: How did the IC50 [1] turn out when `COc1cc(-c2[nH]c(=O)c3c(c2-c2ccc(O)c(OC)c2)c2ccccc2n3C)ccc1O` was run?
A: 60.8 µM

Q: What does the source list for `COc1cc(-c2c3n(c(=O)c4c2c2cc(OC)c(O)cc2n4C)COc2cc(O)c(OC)cc2-3)ccc1O`?
A: IC50 [1]: 4.02 µM; Activity [4]: Active; IC50 [3]: 0.35 µM

Q: How did the IC50 [1] turn out when `COc1cc(-c2[nH]c(=O)c3[nH]c4cc(OC)c(O)cc4c3c2-c2ccc(O)c(OC)c2)ccc1O` was run?
A: 60.8 µM

Q: With `Cn1c2ccccc2c2cc3n(c(=O)c21)COc1ccccc1-3` as the compound, how does the IC50 [1] read?
A: 118 µM

Q: How did the IC50 [1] turn out when `COc1cc(-c2[nH]c(=O)c3c(c2-c2ccc(O)c(OC)c2)c2cc(OC)c(O)cc2n3Cc2ccccc2)ccc1O` was run?
A: 119 µM

Q: And the Activity [2]?
A: inactive
